Our source for the Activity and inhibition values is ChEMBL document CHEMBL4354843, “Structure-Based Design of a Potent and Selective Covalent Inhibitor for SRC Kinase That Targets a P-Loop Cysteine” (J Med Chem, 2020).

Assay [1] has as its system Epidermal growth factor receptor (Homo sapiens), P00533 [L858R,T790M]. Put plainly: Binding affinity to human partial length EGFR L858R/T790M double mutant (R669 to V1011 residues) expressed in mammalian expression system assessed as residual binding level at 1 uM by Kinomescan method relative to control. The essentials:
(§1)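 KinomeScan active site-directed competition binding panel (468 kinases), compound tested at 1 μM. Result expressed as remaining kinase signal versus DMSO control (percent of control).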

In assay [2] the target is RAF proto-oncogene serine/threonine-protein kinase (Homo sapiens) (UniProt P04049). Put plainly: Binding affinity to wild-type human partial length RAF1 (I330 to T640 residues) expressed in bacterial expression system assessed as residual binding level at 1 uM by Kinomescan method relative to control.
Assay [3] deals with Ankyrin repeat and protein kinase domain-containing protein 1 (Homo sapiens) (UniProt Q8NFD2). Put plainly: Binding affinity to wild-type human partial length ANKK1 (M1 to A305 residues) expressed in mammalian expression system assessed as residual binding level at 1 uM by Kinomescan method relative to control. The essentials:
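KinomeScan, an active site-directed competition binding panel of 468 kinases. The test compound was at 1 μM. The readout is remaining kinase binding as a percentage of the DMSO control. Scores above 35% were treated as weak binding and not listed.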

The target in assay [4] is Serine/threonine-protein kinase NIM1 (Homo sapiens) (UniProt Q8IY84). Put plainly: Binding affinity to wild-type human partial length NIM1 (Q44 to N355 residues) expressed in mammalian expression system assessed as residual binding level at 1 uM by Kinomescan method relative to control.
For assay [5], the target named is Serine/threonine-protein kinase MARK2 (Homo sapiens) (UniProt Q7KZI7). Put plainly: Binding affinity to wild-type human partial length MARK2 (M1 to R450 residues) expressed in bacterial expression system assessed as residual binding level at 1 uM by Kinomescan method relative to control.
Assay [6] deals with Receptor-type tyrosine-protein kinase FLT3 (Homo sapiens), P36888 [D835H]. Put plainly: Binding affinity to human partial length FLT3 D835H mutant (V592 to Y969 residues) expressed in bacterial expression system assessed as residual binding level at 1 uM by Kinomescan method relative to control. The gist of the method:
as §1

Assay [7] addresses Tyrosine-protein kinase JAK2 (Homo sapiens) (UniProt O60674). Put plainly: Binding affinity to wild-type human partial length JAK2 JH1 catalytic domain (A829 to G1132 residues) expressed in mammalian expression system assessed as residual binding level at 1 uM by Kinomescan method relative to control. The essentials:
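Active-site-directed competition binding panel of 468 kinases (KinomeScan), compound at 1 μM. The read-out is kinase remaining bound, given as a percentage of the DMSO control. […]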

Assay [8] addresses Tyrosine-protein kinase Mer (Homo sapiens) (UniProt Q12866). Put plainly: Binding affinity to wild-type human partial length MERTK (R557 to L884 residues) expressed in bacterial expression system assessed as residual binding level at 1 uM by Kinomescan method relative to control.
In assay [9] the target is Serine/threonine-protein kinase DCLK2 (Homo sapiens) (UniProt Q8N568). Put plainly: Binding affinity to wild-type human partial length DCAMKL2 (K273 to V664 residues) expressed in bacterial expression system assessed as residual binding level at 1 uM by Kinomescan method relative to control.
Assay [10] deals with Proto-oncogene tyrosine-protein kinase receptor Ret (Homo sapiens), P07949 [V804M]. Put plainly: Binding affinity to human partial length RET V804M mutant (E713 to D1014 residues) expressed in bacterial expression system assessed as residual binding level at 1 uM by Kinomescan method relative to control. The gist of the method:
as §1

Assay [11] has as its target Cyclin-dependent kinase 3 (Homo sapiens) (UniProt Q00526). Put plainly: Binding affinity to wild-type human full length CDK3 (M1 to H305 residues) expressed in bacterial expression system assessed as residual binding level at 1 uM by Kinomescan method relative to control. The essentials: (§2)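 Active-site-directed KinomeScan competition binding panel covering 468 kinases, compound tested at 1 μM. Each readout is the kinase signal remaining with compound, expressed as a percentage of the DMSO control. […]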

In assay [12] the target is Serine/threonine-protein kinase PknB (Mycobacterium tuberculosis) (UniProt P9WI81). Put plainly: Binding affinity to wild-type Mycobacterium tuberculosis partial length PKNB (M1 to G279 residues) expressed in mammalian expression system assessed as residual binding level at 1 uM by Kinomescan method relative to control. The gist of the method: as §2
Assay [13] deals with Serine/threonine-protein kinase ULK3 (Homo sapiens) (UniProt Q6PHR2). Put plainly: Binding affinity to wild-type human partial length ULK3 (M1 to Q290 residues) expressed in mammalian expression system assessed as residual binding level at 1 uM by Kinomescan method relative to control.
The target of assay [14] is RAC-beta serine/threonine-protein kinase (Homo sapiens) (UniProt P31751). Put plainly: Binding affinity to wild-type human partial length AKT2 expressed in bacterial expression system assessed as residual binding level at 1 uM by Kinomescan method relative to control.
Assay [15] concerns the target Mitogen-activated protein kinase kinase kinase 7 (Homo sapiens) (UniProt O43318). Put plainly: Binding affinity to wild-type human partial length TAK1 (M1 to Q303 residues) expressed in mammalian expression system assessed as residual binding level at 1 uM by Kinomescan method relative to control. The gist of the method:
(§3)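 Active site-directed competition binding panel (KinomeScan, 468 kinases). Test compound at 1 μM. Read-out is kinase binding remaining versus DMSO control, expressed as percent of control. Scores above 35% are treated as weak binding.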

For assay [16], the target named is Dual specificity mitogen-activated protein kinase kinase; MEK1/2 (Homo sapiens) (UniProt P36507+Q02750). Put plainly: Inhibition of MEK1/2 in human NCI-H1975 cells assessed as blocking of MEK1/2 pulldown at 1 uM in presence of TL13-68 incubated for 2 hrs by Western blot analysis. In kind it is cell-based. The gist of the method:
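H1975 or HCC827 cells treated with 1 μM compound or DMSO for 2 h, rinsed twice in cold PBS, and lysed in M-PER with protease/phosphatase inhibitors. Lysate rocked overnight at 4 °C with 1 μM TL13-68, then streptavidin pulldown with five cold washes. Bound kinases detected by Western blot. Two independent experiments.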
On the technique in general: In western blotting, separated proteins are transferred to a membrane and probed.

The target in assay [17] is Mitogen-activated protein kinase kinase kinase 19 (Homo sapiens) (UniProt Q56UN5). Put plainly: Binding affinity to wild-type human partial length YSK4 (T1019 to H1328 residues) expressed in mammalian expression system assessed as residual binding level at 1 uM by Kinomescan method relative to control. The essentials:
as §3

For assay [18], the target named is Death-associated protein kinase 1 (Homo sapiens) (UniProt P53355). Put plainly: Binding affinity to wild-type human partial length DAPK1 (M1 to F296 residues) expressed in bacterial expression system assessed as residual binding level at 1 uM by Kinomescan method relative to control.
The target of assay [19] is 5'-AMP-activated protein kinase catalytic subunit alpha-2 (Homo sapiens) (UniProt P54646). Put plainly: Binding affinity to wild-type human partial length AMPK alpha2 (M1 to E306 residues) expressed in bacterial expression system assessed as residual binding level at 1 uM by Kinomescan method relative to control.

Activity calls are given as the source filed them. No cut-off for these calls is given here.

Chain of Death-associated protein kinase 1 (Homo sapiens) (P53355 whole entry, looked up, the tested form may be a part): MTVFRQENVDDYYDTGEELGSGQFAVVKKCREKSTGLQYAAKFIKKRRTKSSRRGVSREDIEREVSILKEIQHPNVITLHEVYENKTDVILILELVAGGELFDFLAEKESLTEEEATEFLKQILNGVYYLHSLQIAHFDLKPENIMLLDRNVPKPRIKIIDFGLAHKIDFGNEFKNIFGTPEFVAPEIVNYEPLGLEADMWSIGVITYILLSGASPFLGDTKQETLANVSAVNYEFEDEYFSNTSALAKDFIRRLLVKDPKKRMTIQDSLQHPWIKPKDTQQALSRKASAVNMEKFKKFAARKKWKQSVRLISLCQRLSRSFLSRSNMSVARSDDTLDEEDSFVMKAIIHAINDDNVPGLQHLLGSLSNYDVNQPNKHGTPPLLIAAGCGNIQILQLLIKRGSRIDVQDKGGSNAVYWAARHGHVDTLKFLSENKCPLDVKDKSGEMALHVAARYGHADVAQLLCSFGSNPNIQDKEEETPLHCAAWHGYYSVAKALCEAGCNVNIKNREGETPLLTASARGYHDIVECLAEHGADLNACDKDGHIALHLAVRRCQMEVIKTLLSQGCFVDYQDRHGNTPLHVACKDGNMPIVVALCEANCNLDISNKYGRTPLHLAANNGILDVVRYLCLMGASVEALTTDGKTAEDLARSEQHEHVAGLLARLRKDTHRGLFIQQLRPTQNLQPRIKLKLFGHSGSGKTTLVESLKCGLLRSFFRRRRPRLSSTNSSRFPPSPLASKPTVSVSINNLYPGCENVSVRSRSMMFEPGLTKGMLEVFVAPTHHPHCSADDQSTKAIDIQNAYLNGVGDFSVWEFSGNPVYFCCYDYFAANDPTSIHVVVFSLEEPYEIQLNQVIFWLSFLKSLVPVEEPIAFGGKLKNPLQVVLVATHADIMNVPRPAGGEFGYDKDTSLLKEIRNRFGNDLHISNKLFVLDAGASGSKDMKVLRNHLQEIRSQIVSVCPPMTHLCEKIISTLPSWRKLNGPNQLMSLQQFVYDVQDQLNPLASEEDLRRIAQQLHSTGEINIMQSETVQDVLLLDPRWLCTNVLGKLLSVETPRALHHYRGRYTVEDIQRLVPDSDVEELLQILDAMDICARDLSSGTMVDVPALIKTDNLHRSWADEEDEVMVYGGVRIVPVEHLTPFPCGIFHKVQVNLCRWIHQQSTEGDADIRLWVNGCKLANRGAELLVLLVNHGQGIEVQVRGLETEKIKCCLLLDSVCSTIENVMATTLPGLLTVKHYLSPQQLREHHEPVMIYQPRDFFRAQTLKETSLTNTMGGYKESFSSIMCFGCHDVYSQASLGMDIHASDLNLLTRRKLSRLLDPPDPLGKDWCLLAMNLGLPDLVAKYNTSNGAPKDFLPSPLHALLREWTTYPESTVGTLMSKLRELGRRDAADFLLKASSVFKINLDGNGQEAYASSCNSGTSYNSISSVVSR
Chain of 5'-AMP-activated protein kinase catalytic subunit alpha-2 (Homo sapiens) (P54646 whole entry, looked up, the tested form may be a part): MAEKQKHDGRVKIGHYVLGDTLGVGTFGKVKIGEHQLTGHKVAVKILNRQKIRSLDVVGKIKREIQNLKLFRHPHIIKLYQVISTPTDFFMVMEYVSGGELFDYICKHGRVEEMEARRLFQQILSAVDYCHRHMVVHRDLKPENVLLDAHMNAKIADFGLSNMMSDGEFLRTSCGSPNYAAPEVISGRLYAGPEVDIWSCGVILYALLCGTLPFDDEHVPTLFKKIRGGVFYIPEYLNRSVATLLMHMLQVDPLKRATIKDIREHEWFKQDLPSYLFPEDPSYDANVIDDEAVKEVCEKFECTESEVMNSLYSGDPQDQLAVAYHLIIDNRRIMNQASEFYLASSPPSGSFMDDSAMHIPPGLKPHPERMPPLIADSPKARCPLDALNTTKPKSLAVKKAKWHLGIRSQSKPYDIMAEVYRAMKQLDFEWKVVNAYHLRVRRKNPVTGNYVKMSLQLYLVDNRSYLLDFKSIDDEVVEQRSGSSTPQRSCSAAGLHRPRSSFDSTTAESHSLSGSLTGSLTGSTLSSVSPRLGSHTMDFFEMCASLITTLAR
Chain of Dual specificity mitogen-activated protein kinase kinase; MEK1/2 (Homo sapiens) (P36507 whole entry, looked up): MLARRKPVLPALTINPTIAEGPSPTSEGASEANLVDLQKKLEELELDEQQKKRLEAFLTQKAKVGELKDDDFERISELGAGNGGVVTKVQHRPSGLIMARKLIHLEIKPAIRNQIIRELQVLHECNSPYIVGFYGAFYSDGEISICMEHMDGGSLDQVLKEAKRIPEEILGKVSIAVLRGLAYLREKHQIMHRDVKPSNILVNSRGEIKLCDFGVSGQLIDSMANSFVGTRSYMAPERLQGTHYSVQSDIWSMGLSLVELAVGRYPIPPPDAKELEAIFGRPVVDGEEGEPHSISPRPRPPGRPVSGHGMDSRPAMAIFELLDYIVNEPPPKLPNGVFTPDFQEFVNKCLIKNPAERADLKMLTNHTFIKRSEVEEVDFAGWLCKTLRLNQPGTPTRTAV
Chain of Dual specificity mitogen-activated protein kinase kinase; MEK1/2 (Homo sapiens) (Q02750 whole entry, looked up): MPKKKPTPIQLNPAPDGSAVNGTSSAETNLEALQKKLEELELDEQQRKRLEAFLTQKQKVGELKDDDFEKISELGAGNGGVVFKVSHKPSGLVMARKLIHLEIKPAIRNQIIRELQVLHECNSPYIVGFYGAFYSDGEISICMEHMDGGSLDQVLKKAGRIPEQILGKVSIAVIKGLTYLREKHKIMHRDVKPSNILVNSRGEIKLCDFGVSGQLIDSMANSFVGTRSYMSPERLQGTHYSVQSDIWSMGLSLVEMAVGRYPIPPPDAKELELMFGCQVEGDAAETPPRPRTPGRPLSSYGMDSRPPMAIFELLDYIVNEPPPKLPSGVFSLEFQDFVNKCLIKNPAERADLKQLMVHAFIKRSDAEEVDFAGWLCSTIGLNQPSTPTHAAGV
Chain of Ankyrin repeat and protein kinase domain-containing protein 1 (Homo sapiens) (Q8NFD2 whole entry, the tested form may be a part): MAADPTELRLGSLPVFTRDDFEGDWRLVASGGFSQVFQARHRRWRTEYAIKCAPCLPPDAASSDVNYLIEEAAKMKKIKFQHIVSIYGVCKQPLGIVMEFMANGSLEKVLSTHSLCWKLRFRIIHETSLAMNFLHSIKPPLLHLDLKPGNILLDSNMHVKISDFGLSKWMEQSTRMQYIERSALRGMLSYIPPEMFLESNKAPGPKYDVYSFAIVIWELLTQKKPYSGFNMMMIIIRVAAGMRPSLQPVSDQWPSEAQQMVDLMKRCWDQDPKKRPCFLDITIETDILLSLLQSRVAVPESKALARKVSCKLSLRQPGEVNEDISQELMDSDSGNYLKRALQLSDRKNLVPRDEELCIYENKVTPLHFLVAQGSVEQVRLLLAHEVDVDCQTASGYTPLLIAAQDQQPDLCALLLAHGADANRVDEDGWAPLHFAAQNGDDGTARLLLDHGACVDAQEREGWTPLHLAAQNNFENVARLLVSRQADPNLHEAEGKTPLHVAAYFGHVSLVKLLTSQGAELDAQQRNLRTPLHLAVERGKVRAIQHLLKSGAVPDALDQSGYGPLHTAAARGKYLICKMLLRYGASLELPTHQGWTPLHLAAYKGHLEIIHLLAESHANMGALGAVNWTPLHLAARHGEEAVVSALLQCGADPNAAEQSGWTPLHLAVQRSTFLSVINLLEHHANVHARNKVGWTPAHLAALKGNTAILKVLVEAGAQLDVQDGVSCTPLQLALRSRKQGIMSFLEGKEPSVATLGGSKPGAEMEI
Chain of RAC-beta serine/threonine-protein kinase (Homo sapiens) (P31751 whole entry, the tested form may be a part): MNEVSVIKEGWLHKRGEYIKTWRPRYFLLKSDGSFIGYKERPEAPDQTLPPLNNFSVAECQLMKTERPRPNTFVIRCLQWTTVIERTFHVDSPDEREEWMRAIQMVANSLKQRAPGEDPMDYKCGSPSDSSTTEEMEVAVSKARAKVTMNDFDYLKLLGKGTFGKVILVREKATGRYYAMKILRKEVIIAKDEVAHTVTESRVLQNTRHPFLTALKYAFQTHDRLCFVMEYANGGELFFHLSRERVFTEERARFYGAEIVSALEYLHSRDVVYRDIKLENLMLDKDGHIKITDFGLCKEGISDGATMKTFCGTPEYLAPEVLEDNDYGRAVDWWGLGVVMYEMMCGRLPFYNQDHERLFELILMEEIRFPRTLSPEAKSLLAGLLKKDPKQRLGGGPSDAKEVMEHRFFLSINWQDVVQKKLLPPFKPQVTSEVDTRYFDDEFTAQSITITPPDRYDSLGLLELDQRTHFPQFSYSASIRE
Chain of Cyclin-dependent kinase 3 (Homo sapiens) (Q00526 whole entry, looked up, the tested form may be a part): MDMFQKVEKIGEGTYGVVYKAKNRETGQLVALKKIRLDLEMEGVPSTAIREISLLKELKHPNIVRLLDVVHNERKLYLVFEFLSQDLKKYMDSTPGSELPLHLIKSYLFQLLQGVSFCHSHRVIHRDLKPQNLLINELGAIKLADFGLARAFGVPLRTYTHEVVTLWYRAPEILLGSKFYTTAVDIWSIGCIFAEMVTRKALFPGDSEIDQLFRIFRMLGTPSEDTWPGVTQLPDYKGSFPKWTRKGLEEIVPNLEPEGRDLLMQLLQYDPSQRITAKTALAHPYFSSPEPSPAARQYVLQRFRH
Chain of Serine/threonine-protein kinase ULK3 (Homo sapiens) (Q6PHR2 whole entry, the tested form may be a part): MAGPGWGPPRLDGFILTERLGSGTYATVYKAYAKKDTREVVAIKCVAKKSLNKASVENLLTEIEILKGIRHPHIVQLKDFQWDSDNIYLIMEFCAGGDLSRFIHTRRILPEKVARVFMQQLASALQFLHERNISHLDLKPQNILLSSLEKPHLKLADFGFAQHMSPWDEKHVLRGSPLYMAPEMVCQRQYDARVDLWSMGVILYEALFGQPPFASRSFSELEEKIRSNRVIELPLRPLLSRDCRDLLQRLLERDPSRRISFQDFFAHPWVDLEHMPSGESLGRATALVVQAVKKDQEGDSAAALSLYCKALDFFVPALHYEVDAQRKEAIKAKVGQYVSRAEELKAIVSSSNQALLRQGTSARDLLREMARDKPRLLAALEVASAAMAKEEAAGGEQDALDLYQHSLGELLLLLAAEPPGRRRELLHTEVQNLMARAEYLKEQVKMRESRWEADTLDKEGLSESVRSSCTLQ

Consider `C=CC(=O)Nc1ccccc1Nc1nc(Nc2ccc(N3CCN(C)CC3)cc2)ncc1C(=O)Nc1c(C)cccc1Cl`, for which the Activity in [1] is 100%; in assay [2], 100%; in assay [3], 98%; in assay [4], 100%; in assay [5] it was 100%; in [6], 95%. Also, the Activity turned out to be 90% in assay [7]; 95% in assay [8]; 100% in assay [9]; 100% in assay [10]; 100% in assay [11]; 100% in assay [12]. Besides, the Activity in assay [13] was 100%; in assay [14] it was 100%; in [15] it was 99%; in assay [17], 83%; in assay [18], 100%; in assay [19], 100%. Also, the inhibition result in assay [16] was “inactive”.
